# In ChEMBL document CHEMBL1123757, “Selective thromboxane synthetase inhibitors and antihypertensive agents. New derivatives of 4-hydrazino-5H-pyridazino[4,5-b]indole, 4-hydrazinopyridazino[4,5-a]indole, and related compounds” (J Med Chem, 1987):
# Assays:
# Rattus norvegicus [1] = experiment: Antihypertensive activity in spontaneously hypertensive rats (SHR) measured by percentage fall in cardiac rhythm (CR) at 25 mg/kg administered intraperitoneally at 24 h;No significance; format: functional, organism-based; set-up: dose 25 mg/kg; details: Heart
# Outline: (§1)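 Unanesthetized Okamoto-strain SHR, male and female, 8 weeks old, 300–350 g, systolic pressure ≥190 mmHg, heart rate 400–650 beats/min; five animals per dose. Given ip at 2.5 mL/kg, dissolved or suspended in normal saline or saline with 0.2% (carboxymethyl)cellulose and 1.0% Tween 80. Tail AP and CR recorded by mechanical transduction at set times; reported as percentage fall from control.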
# Rattus norvegicus [2] = experiment: Antihypertensive activity in spontaneously hypertensive rats (SHR) measured by percentage fall in arterial pressure (AP) at 25 mg/kg administered intraperitoneally at 5 h;No significance; format: functional, organism-based; set-up: dose 25 mg/kg; details: Artery; outline: as §1
# Rattus norvegicus [3] = experiment: Antihypertensive activity in spontaneously hypertensive rats (SHR) measured by percentage fall in arterial pressure (AP) at 25 mg/kg administered intraperitoneally at 1 h;No significance; format: functional, organism-based; set-up: dose 25 mg/kg; details: Artery; outline: as §1
# Rattus norvegicus [4] = experiment: Antihypertensive activity in spontaneously hypertensive rats (SHR) measured by percentage fall in cardiac rhythm (CR) at 25 mg/kg administered intraperitoneally at 5 h;No significance; format: functional, organism-based; set-up: dose 25 mg/kg; details: Heart
# Outline: (§2)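 Conscious SHR (Okamoto strain), 8 weeks old, male and female, 300–350 g, systolic BP ≥190 mmHg, CR 400–650 beats/min. Given ip or po at 2.5 mL/kg in normal saline or saline with 0.2% (carboxymethyl)cellulose and 1.0% Tween 80. Tail AP and CR recorded by mechanical transduction at 1, 3, 5 and 24 h, five animals per dose. Effect expressed as % fall versus control.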
# Rattus norvegicus [5] = experiment: Antihypertensive activity in spontaneously hypertensive rats (SHR) measured by percentage fall in cardiac rhythm (CR) at 25 mg/kg administered intraperitoneally at 3 h;No significance; format: functional, organism-based; set-up: dose 25 mg/kg; details: Heart; outline: as §2
# Homo sapiens [6] = species: Homo sapiens; experiment: In vitro inhibition of platelet aggregation induced by AA (PRP incubated for 60 minutes at 37 degree C) at 10e-5 M;NS means no significance; format: functional
# Outline: (§3)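 Human venous blood anticoagulated with 3.8% sodium citrate (1:9). PRP from centrifugation at 800 rpm for 10 min at room temperature. Count adjusted with PPP to […]. Compound in saline with 10% ethylene glycol is added to PRP and incubated at 37 °C before the agonist. Agonists: ADP 2×10^-5 M, AA 0.6 mM, PGH2 2.8 μM, adrenaline 0.6 μM. Born absorbance aggregometry; n = 5.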
# Rattus norvegicus [7] = experiment: Antihypertensive activity in spontaneously hypertensive rats (SHR) measured by percentage fall in arterial pressure (AP) at 25 mg/kg administered intraperitoneally at 3 h;No significance; format: functional, organism-based; set-up: dose 25 mg/kg; details: Artery; outline: as §1
# Homo sapiens [8] = species: Homo sapiens; experiment: In vitro inhibition of platelet aggregation induced by ADP-II (PRP incubated for 5 minutes at 37 degree C) at 10e-5 M;No significance; format: functional; outline: as §3
# Rattus norvegicus [9] = experiment: Antihypertensive activity in spontaneously hypertensive rats (SHR) measured by percentage fall in cardiac rhythm (CR) at 25 mg/kg administered intraperitoneally at 1 h; format: functional, Heart; details: route intraperitoneal; outline: as §1
# Rattus norvegicus [10] = experiment: Antihypertensive activity in spontaneously hypertensive rats (SHR) measured by percentage fall in arterial pressure (AP) at 25 mg/kg administered intraperitoneally at 24 h;No significance; format: functional, organism-based; set-up: dose 25 mg/kg; details: Artery; outline: as §1
# Homo sapiens [11] = species: Homo sapiens; experiment: In vitro inhibition of platelet aggregation induced by ADP-II (PRP incubated for 60 minutes at 37 degree C) at 10e-5 M; format: functional; details: 1 h; outline: as §3
# Homo sapiens [12] = species: Homo sapiens; experiment: In vitro inhibition of platelet aggregation induced by […] (PRP incubated for 5 minutes at 37 degree C) at 10e-5 M;NS means no significance; format: functional
smiles,measurement,setting,value
CCOc1ccc2[nH]c3c(O)nncc3c2c1,Decrease in CR,Rattus norvegicus [1],No significant values
same,Decrease in CR,Rattus norvegicus [2],No significant values
same,Decrease in AP,Rattus norvegicus [3],No significant values
same,Decrease in AP,Rattus norvegicus [4],No significant values
same,Decrease in CR,Rattus norvegicus [5],No significant values
same,inhibition,Homo sapiens [6],No significant values
same,inhibition,Rattus norvegicus [7],No significant values
same,inhibition,Homo sapiens [8],No significant values
same,Decrease in CR,Rattus norvegicus [9],6%
same,Decrease in AP,Rattus norvegicus [10],No significant values
same,inhibition at 10 µM,Homo sapiens [11],100%
same,inhibition,Homo sapiens [12],no significance
